By IC50 is commonly meant the midpoint of a concentration-inhibition curve. A word on the ΔTm: it is the change in melting temperature against a reference sample.

The test system of one assay is L1210. Description: Cytotoxicity against mouse L1210 cells. The assay is classed as functional, cell-based. Put shortly: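 Mouse leukemia L1210 cells grown in RPMI 1640 with 10% FCS, 2 mM glutamine, penicillin/streptomycin and 10 mM HEPES pH 7.4. Exposed 48 h to nine graded drug concentrations in triplicate. Read by microculture tetrazolium assay. IC50 is the concentration that halves absorbance relative to untreated cells; mean of 3.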

In assay [1] the test system is Calf thymus DNA. In words: Binding affinity to calf thymus DNA assessed as change in melting temperature. The format is nucleic-acid assay. The following applies: Bos taurus. In a few lines: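 CT-DNA ([…] as printed) in 1 mL BPE buffer pH 7.1 (6 mM Na2HPO4, 2 mM NaH2PO4, 1 mM EDTA), alone or with drug at base pair/drug ratio 1. A260 recorded every min, 20–100 °C at 1 °C/min, Peltier-controlled. Tm taken as midpoint of hyperchromic double- to single-strand transition; ΔTm relative to DNA alone.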

Assay [2] concerns Calf thymus DNA. Description: Binding affinity to calf thymus DNA assessed as decrease in absorbance at 20 uM by UV-visible spectrophotometry. The assay is classed as nucleic-acid assay. The settings on record: Bos taurus. In a few lines: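 Compound at […], with or without CT-DNA at […], in 1 mL BPE buffer pH 7.1 in a 10 mm quartz cuvette. Spectra scanned 230–500 nm against a blank holding the same DNA concentration in the same buffer. Drug/DNA ratio 1; DMSO stocks diluted into buffer.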

For assay [3], the target named is DNA topoisomerase 2-alpha (Homo sapiens) (UniProt P11388). Description: Inhibition of human recombinant topoisomerase 2-mediated relaxation of supercoiled […] by agarose gel electrophoresis. In a few lines: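 Supercoiled pUC19 (350 ng) preincubated with compound at […], or etoposide at 20 or 50, before adding 10 units human topoisomerase II; 37 °C for 45 min in cleavage buffer. Stopped with SDS 0.25% plus proteinase K, 30 min at 50 °C. Run on 1% agarose containing ethidium bromide, 2 h at 120 V in TBE.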

Assay [4] concerns Calf thymus DNA. In words: Binding affinity to calf thymus DNA assessed as decrease in fluorescence intensity at 20 uM by fluorescence spectrophotometry. The assay is classed as nucleic-acid assay. The following applies: Bos taurus. In a few lines: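 Fluorescent compound at […] in 1 mL BPE buffer pH 7.1, with or without […] CT-DNA, in a 10 mm quartz cuvette. Excitation at 268, 275 or 285 nm depending on compound; emission spectra scanned.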

Assay [5] has as its system Calf thymus DNA. In words: Binding affinity to calf thymus DNA assessed as circular dichroism at 50 uM by J810 Jasco spectrophotometer. The format is nucleic-acid assay. The settings on record: Bos taurus. In a few lines:
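CT-DNA deproteinized with SDS and dialyzed against 1 mM sodium cacodylate pH 7.0. Drug at […], with or without […] base pairs CT-DNA, in 1 mL 1 mM sodium cacodylate pH 7.0. CD spectra recorded 500–230 nm at 0.1 nm resolution.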
(In general: Circular dichroism is widely used to follow secondary structure.)

The target in assay [6] is T1, DNA topoisomerase 1 (Homo sapiens) (UniProt P11387).
T1 sequence (whole entry): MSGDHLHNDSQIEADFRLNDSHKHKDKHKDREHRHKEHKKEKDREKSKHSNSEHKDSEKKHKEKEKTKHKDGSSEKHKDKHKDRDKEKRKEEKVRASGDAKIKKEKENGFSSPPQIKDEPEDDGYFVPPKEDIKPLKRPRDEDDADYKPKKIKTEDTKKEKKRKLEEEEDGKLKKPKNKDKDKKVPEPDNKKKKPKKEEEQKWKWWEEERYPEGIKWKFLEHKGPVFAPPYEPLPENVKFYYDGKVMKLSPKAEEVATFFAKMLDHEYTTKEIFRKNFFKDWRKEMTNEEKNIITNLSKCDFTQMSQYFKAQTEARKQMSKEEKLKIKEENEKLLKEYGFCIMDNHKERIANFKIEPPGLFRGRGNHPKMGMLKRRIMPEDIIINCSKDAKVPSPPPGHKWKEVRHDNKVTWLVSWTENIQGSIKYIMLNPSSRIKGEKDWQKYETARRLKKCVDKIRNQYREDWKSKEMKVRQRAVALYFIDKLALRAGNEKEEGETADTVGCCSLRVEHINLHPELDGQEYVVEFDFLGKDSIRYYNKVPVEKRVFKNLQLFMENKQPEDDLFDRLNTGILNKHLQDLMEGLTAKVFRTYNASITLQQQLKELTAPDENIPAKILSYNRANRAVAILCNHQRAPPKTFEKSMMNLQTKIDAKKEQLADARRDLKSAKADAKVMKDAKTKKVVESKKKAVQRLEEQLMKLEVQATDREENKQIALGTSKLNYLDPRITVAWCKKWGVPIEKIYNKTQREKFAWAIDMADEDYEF
Description: Inhibition of human recombinant topoisomerase 1-mediated relaxation of supercoiled pUC19 by agarose gel electrophoresis.

Assay [7] concerns the target T1, DNA topoisomerase 1 (Homo sapiens). Description: Inhibition of human recombinant topoisomerase 1-mediated relaxation of supercoiled pUC19 at 1 to 5 uM by agarose gel electrophoresis.

Active and inactive are the calls of the source. No cut-off for these calls is given here.

Chain of DNA topoisomerase 2-alpha (Homo sapiens) (P11388 whole entry): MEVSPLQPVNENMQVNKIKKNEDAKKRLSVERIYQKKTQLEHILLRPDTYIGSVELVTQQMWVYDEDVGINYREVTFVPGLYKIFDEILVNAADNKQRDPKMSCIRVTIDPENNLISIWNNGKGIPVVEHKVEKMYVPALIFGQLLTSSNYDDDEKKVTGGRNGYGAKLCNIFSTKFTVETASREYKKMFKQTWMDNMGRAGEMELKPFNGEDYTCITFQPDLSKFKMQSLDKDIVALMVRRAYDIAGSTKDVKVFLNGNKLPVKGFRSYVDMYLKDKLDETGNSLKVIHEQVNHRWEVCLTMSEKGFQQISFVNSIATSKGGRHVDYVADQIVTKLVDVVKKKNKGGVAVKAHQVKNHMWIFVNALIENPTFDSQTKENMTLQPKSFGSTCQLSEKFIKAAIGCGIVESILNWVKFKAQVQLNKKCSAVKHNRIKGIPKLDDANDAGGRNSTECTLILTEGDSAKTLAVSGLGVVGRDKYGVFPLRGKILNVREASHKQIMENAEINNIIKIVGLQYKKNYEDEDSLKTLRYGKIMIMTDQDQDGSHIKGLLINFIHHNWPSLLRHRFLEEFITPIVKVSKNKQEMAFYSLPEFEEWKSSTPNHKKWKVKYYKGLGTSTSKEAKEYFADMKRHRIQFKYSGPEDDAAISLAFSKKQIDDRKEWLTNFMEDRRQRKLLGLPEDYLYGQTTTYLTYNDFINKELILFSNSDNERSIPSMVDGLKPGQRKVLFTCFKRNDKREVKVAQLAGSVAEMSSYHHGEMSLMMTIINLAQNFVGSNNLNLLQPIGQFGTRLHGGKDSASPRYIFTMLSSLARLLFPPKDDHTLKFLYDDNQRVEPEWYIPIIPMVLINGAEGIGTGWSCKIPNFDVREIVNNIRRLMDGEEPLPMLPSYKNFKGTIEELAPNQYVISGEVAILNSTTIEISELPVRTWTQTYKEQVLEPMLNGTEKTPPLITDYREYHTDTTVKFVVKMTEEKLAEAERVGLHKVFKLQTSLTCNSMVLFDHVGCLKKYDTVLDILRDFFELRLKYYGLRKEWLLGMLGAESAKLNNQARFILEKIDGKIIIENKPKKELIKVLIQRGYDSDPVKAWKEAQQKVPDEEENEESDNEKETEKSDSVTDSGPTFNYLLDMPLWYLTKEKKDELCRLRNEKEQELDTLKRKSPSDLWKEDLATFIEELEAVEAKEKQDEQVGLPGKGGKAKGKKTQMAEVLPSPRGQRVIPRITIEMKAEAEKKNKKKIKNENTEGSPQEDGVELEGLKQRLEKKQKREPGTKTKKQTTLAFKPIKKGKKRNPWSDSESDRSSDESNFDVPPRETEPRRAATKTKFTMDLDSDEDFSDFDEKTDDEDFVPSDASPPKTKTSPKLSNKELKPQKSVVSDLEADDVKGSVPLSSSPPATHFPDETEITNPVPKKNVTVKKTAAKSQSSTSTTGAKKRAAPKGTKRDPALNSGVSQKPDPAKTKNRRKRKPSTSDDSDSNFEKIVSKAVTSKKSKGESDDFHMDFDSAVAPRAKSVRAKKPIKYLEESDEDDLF

The compound `c1cc2c(ccc3c4cc5c(cc4cnc23)OCO5)cn1` returned an IC50 with L1210 of 4400 nM.

In the assay with L1210, `c1cnc2ccc3c4cc5c(cc4cnc3c2c1)OCO5` had an IC50 of 8800 nM.

As to `CCN(CC)CCNc1nccc2c1ccc1c3cc(OC)c(OC)cc3cnc21`, the ΔTm with Calf thymus DNA [1] was found to be 9 °C. Also, in the assay with L1210, the IC50 turned out to be 1770 nM. The outcome (in the assay on Calf thymus DNA [2]; in assay [3]) was Active.

For `COc1cc2cnc3c4ccc(NCCCN(C)C)nc4ccc3c2cc1OC`, the outcome (in the assay on Calf thymus DNA [4]; in the assay on Calf thymus DNA [2]; in assay [3]) was Active. Besides, the ΔTm with Calf thymus DNA [1] was found to be 0 °C. This compound also showed an IC50 with L1210 of 2850 nM.

Consider `CN(C)CCCNc1nccc2c1ccc1c3cc4c(cc3cnc21)OCO4`, for which the result (with Calf thymus DNA [5]; in assay [6]; in the assay on Calf thymus DNA [2]; in assay [3]) was Active. For the same compound, in the assay on Calf thymus DNA [1], the ΔTm was found to be 14 °C. Also, in assay [7], the result was inactive. In the assay with L1210, this compound gave an IC50 of 290 nM.

With `COc1cc2cnc3c4ccnc(NCCN(C)C)c4ccc3c2cc1OC`, the ΔTm in the assay on Calf thymus DNA [1] amounted to 9 °C. The compound also came in with an IC50 in the assay on L1210 of 3510 nM. The outcome (in the assay on Calf thymus DNA [2]; in assay [3]) was Active.

In turn, `COc1cc2c(ccc3c4cc(OC)c(OC)cc4c[n+](C)c23)cc1O` [FAGARONINE] displayed an IC50 with L1210 of 6600 nM.

Take `CN(C)CCNc1ccc2c(ccc3c4cc5c(cc4cnc23)OCO5)n1`: the outcome (in the assay with Calf thymus DNA [4]; in assay [6]; in the assay on Calf thymus DNA [2]; in assay [3]) was Active. Further, the ΔTm in the assay on Calf thymus DNA [1] turned out to be 4 °C. Moreover, in assay [7], the result was inactive. In addition, 320 nM corresponded to half-maximal inhibition with L1210 (IC50).

`COc1cc2cnc3c4ccnc(NCCCN(C)C)c4ccc3c2cc1OC`: the IC50 with L1210 came out at 1800 nM. Further, the outcome (in the assay on Calf thymus DNA [2]; in assay [3]) was Active.

Compound `COc1cc2cnc3c4ccncc4ccc3c2cc1OC` displayed a half-inhibitory concentration (IC50) in the assay with L1210 of 6600 nM.

In the case of `CCN(CC)CCNc1ccc2c(ccc3c4cc(OC)c(OC)cc4cnc23)n1`, the result (in the assay with Calf thymus DNA [4]; with Calf thymus DNA [2]; in assay [3]) was Active. Besides, the ΔTm with Calf thymus DNA [1] was 5 °C. The IC50 in the assay on L1210 was determined as 960 nM.

On to `COc1cc2cnc3c4ccc(NCCN(C)C)nc4ccc3c2cc1OC`, for which the outcome (in the assay with Calf thymus DNA [4]; in assay [6]; in the assay on Calf thymus DNA [2]; in assay [3]) was Active. In addition, the ΔTm in the assay on Calf thymus DNA [1] turned out to be 12 °C. Also, the inhibition result in assay [7] was “inactive”. Besides, the IC50 with L1210 came to 1730 nM.

`CCN(CC)CCCNc1ccc2c(ccc3c4cc(OC)c(OC)cc4cnc23)n1`: the outcome (in the assay on Calf thymus DNA [4]; with Calf thymus DNA [2]; in assay [3]) was Active. Also, the IC50 in the assay with L1210 stood at 1260 nM.

In turn, `COc1cc2cnc3c4cccnc4ccc3c2cc1OC` gave an IC50 with L1210 of 7100 nM.

Take `CCN(CC)CCCNc1nccc2c1ccc1c3cc(OC)c(OC)cc3cnc21`: it took 3700 nM to reach half-maximal inhibition with L1210 (IC50). Moreover, in assay [3], the outcome was Active.

As to `CN(C)CCCNc1ccc2c(ccc3c4cc5c(cc4cnc23)OCO5)n1`, the outcome (in the assay with Calf thymus DNA [5]; in the assay with Calf thymus DNA [4]; in the assay with Calf thymus DNA [2]; in assay [3]) was Active. Moreover, the IC50 in the assay with L1210 is 510 nM.

In the case of `CCN(CC)CCCNc1ccc2c(ccc3c4cc5c(cc4cnc23)OCO5)n1`, the result (with Calf thymus DNA [5]; with Calf thymus DNA [4]; with Calf thymus DNA [2]; in assay [3]) was Active. Moreover, the ΔTm with Calf thymus DNA [1] is 11 °C. For the same compound, the IC50 with L1210 is 830 nM.

For the compound `COc1cc2cnc3c4ccnc(Cl)c4ccc3c2cc1OC`, 4300 nM corresponded to half-maximal inhibition in the assay with L1210 (IC50). This lies in the single-digit micromolar range.

For `CN(C)CCNc1nccc2c1ccc1c3cc4c(cc3cnc21)OCO4`, the result (in assay [6]; in the assay on Calf thymus DNA [2]; in assay [3]) was Active. The ΔTm in the assay on Calf thymus DNA [1] turned out to be 7 °C. In addition, the result in assay [7] was inactive.

For the compound `CCN(CC)CCNc1ccc2c(ccc3c4cc5c(cc4cnc23)OCO5)n1`, the outcome (in the assay on Calf thymus DNA [4]; in assay [6]; with Calf thymus DNA [2]; in assay [3]) was Active. In the assay with Calf thymus DNA [1], the ΔTm was determined as 5 °C. For the same compound, the outcome in assay [7] was inactive. The compound also gave an IC50 with L1210 of 1740 nM.

These data come from ChEMBL document CHEMBL1165901, “Synthesis and biological evaluation of dialkylaminoalkylamino benzo[c][1,7] and [1,8]phenanthrolines as antiproliferative agents” (Eur J Med Chem, 2010).
